The values that follow come from ChEMBL document CHEMBL3102857, “Synthesis and biological evaluation of 6H-pyrido[2',1':2,3]imidazo[4,5-c]isoquinolin-5(6H)-ones as antimitotic agents and inhibitors of tubulin polymerization” (Bioorg Med Chem, 2014).

For orientation: IC50 means the midpoint of a concentration-inhibition curve. As usually defined, the inhibition is the drop in the measured response relative to a control, in per cent.

Activity calls are given as the source filed them. No cut-off for these calls is given here.

Test [1] concerns HeLa. The test is described as follows: Antiproliferative activity against human HeLa cells after 72 hrs by SRB assay. The format is functional, cell-based. The method in brief:
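HeLa cells exposed to compound for 72 h, fixed with cold 10% TCA, stained with SRB in 1% acetic acid. Bound dye dissolved in 10 mM Tris-HCl and read at 515 nm. Inhibition % = [1 − (A515 treated/A515 control)] × 100. IC50 by Logit method, mean ± SD of at least three independent tests.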
Background: The SRB assay estimates cell density from bound dye.

Test [2] deals with T1, Tubulin (Homo sapiens) (UniProt P68371+Q9H4B7+P0DPH7+P68366+Q13509+Q71U36+P04350+Q3ZCM7+P07437+P68363+Q9BQE3+Q6PEY2+Q13885+Q9BVA1+Q9BUF5). The test is described as follows: Displacement of [3H]-colchicine from tubulin (unknown origin) at 20 uM preincubated for 1 hr followed by radioligand addition measured after 30 mins by competitive binding assay. It is filed as protein-complex assay. In general terms: In a radioligand displacement assay an active substance lowers the binding of a labelled ligand.

The target in test [3] is T1, Tubulin (Homo sapiens). The test is described as follows: Inhibition of tubulin polymerization (unknown origin) at 20 uM by spectrophotometric analysis. It is filed as protein-complex assay. The method in brief:
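Purified tubulin combined with 20 µM compound on ice, then moved to 37 °C. Buffer: 80 mM PIPES pH 6.9, 0.5 mM EGTA, 2 mM MgCl2, 1 mM GTP. Polymerization followed by absorbance at 340 nm.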

Test [4] concerns HeLa. Nature of the test: Cell cycle arrest in human HeLa cells assessed as decrease in accumulation at G0/G1 phase at 0.5 uM after 12 hrs by propidium iodide staining-based flow cytometric analysis. The format is functional. Summed up: (§1)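 Cells given 0.5 µM compound for 12 h, harvested, PBS-washed, fixed in cold 70% ethanol at 4 °C. Stained with propidium iodide ([…] as printed). DNA content analysed by flow cytometry for G0/G1, S and G2/M fractions.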
For orientation: In flow cytometry, cells or beads pass a laser one at a time.

Test [5] concerns HeLa. The test is described as follows: Cell cycle arrest in human HeLa cells assessed as decrease in accumulation at S phase at 0.5 uM after 12 hrs by propidium iodide staining-based flow cytometric analysis. It is filed as functional. Summed up:
as §1

The test system of test [6] is HeLa. Nature of the test: Cell cycle arrest in human HeLa cells assessed as accumulation at G2/M phase at 0.5 uM after 12 hrs by propidium iodide staining-based flow cytometric analysis (reference value: 3%). The format is functional. The method in brief: as §1
Test [7] deals with HeLa. Nature of the test: Antimitotic activity against human HeLa cells assessed as multipolar mitotic spindle with disordered chromosome organization at 0.5 uM after 12 hrs by DAPI staining-based immunofluorescence microscopic analysis. The format is functional, cell-based. The method in brief: (§2)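 HeLa cells on glass coverslips, 0.5 µM compound for 12 h; fixed in 4% paraformaldehyde, permeabilized with 0.2% Triton X-100, blocked with 3% BSA. Stained with anti-α-tubulin (1:200) and Alexa Fluor 488 goat anti-mouse IgG (1:100), 1 h each, then DAPI. Imaged by fluorescence and confocal microscopy. Abnormal spindles scored as percentage of total mitotic cells.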

Test [8] concerns HeLa. The test is described as follows: Antimitotic activity against human HeLa cells assessed as disruption of mitotic spindle assembly at 0.5 uM after 12 hrs by DAPI staining-based immunofluorescence microscopic analysis. It is filed as functional, cell-based. Summed up:
as §2

With `COc1ccc(Cn2c(=O)c3ccccc3c3nc4cc(C)c(Br)cn4c32)cc1`, in test [1], the IC50 was more than 10000 nM.
As to `COc1ccc(Cn2c(=O)c3ccccc3c3nc4c(C)cccn4c32)cc1`, the 50% inhibitory concentration (IC50) in test [1] was more than 10000 nM.
`O=c1c2ccccc2c2nc3ccccn3c2n1Cc1ccco1` returned a half-maximal inhibitory concentration (IC50) in test [1] of more than 10000 nM.
Same read-out and setting: then `COC(=O)CCn1c(=O)c2ccccc2c2nc3ccccn3c21`, with more than 10000 nM.
On the same count and under the same terms, then `COc1ccc(Cn2c(=O)c3ccccc3c3nc4ccc(Br)c(C)n4c32)cc1`, with more than 10000 nM.
On to `COc1ccc(CCn2c(=O)c3ccccc3c3nc4ccc(NCCO)cn4c32)cc1`, for which the values for the inhibition in test [2] and in test [3] were 34% and 26%, respectively. The same molecule displayed an IC50 in test [1] of 350 nM.
As to `CN(c1ccc(Cn2c(=O)c3ccccc3c3nc4ccccn4c32)cc1)S(C)(=O)=O`, the concentration for half-maximal inhibition (IC50) in test [1] is more than 10000 nM.
The same measure, in the same setting: then `COc1ccc(Cn2c(=O)c3ccccc3c3nc4cccc(C)n4c32)cc1`, with more than 10000 nM.
As to `COC(=O)Cn1c(=O)c2ccccc2c2nc3ccccn3c21`, the 50% inhibitory concentration (IC50) in test [1] is more than 10000 nM.
As to `COc1ccc(Cn2c(=O)c3ccccc3c3nc4ccccn4c32)cc1`, the outcome in test [4] and in test [5] was Active. In test [1], this molecule displayed an IC50 of 1800 nM. For the same molecule, in test [6], the Activity stood at 4%.
In the case of `CC[C@]1(O)C[C@H]2CN(CCc3c([nH]c4ccccc34)[C@@](C(=O)OC)(c3cc4c(cc3OC)N(C=O)[C@H]3[C@@](O)(C(=O)OC)[C@H](OC(C)=O)[C@]5(CC)C=CCN6CC[C@]43[C@@H]65)C2)C1` [VINCRISTINE], half-maximal inhibition in test [1] (IC50) was put at 15 nM. For the same molecule, in test [3], the inhibition was found to be 77%.
With `O=c1c2ccccc2c2nc3ccccn3c2n1Cc1ccc2c(c1)OCO2`, the half-inhibitory concentration (IC50) in test [1] is more than 10000 nM.
As for `O=c1c2ccccc2c2nc3ccccn3c2n1Cc1ccc(OC(F)(F)F)cc1`, in test [1], the concentration for half-maximal inhibition (IC50) was more than 10000 nM.
On the same count and under the same terms, then `CC(=O)OCCn1c(=O)c2ccccc2c2nc3ccccn3c21`, with more than 10000 nM.
Still for that read-out and setting: the figure for `COc1ccc(Cn2c(=O)c3ccccc3c3nc4ccccn4c32)c(OC)c1` is 2240 nM.
In the case of `COc1ccc(CCn2c(=O)c3ccccc3c3nc4ccc(-n5ccnc5)cn4c32)cc1`, the inhibition is 36% in test [2] and 40% in test [3]. In addition, in test [1], the midpoint of inhibition, the IC50, lay at 120 nM.
Take `COc1ccc(CCn2c(=O)c3ccccc3c3nc4ccccn4c32)cc1`: the outcome in test [4], in test [7], in test [5] and in test [8] was Active. Also, the figures for the inhibition in test [2] and in test [3] were 74% and 76%, respectively. In test [1], this molecule yielded a half-inhibitory concentration (IC50) of 70 nM. In addition, in test [6], the Activity was determined as 37%.
In test [1], `COc1ccc(CCCn2c(=O)c3ccccc3c3nc4ccccn4c32)cc1` had an IC50 of more than 10000 nM.
On the same count and under the same terms, then `COc1ccc(Cn2c(=O)c3ccccc3c3nc4ccc(C)cn4c32)cc1`, with 6600 nM.
`COc1ccc(CCn2c(=O)c3ccccc3c3nc4ccc(NCCCn5ccnc5)cn4c32)cc1`: the inhibition is 21% in test [2] and 33% in test [3]. Moreover, the IC50 in test [1] worked out at 770 nM.
In test [1], `O=c1c2ccccc2c2nc3ccccn3c2n1CCc1ccc(O)cc1` returned an IC50 of more than 10000 nM.
For the molecule `COc1ccc(CCn2c(=O)c3ccccc3c3nc4ccc(NCc5cccnc5)cn4c32)cc1`, the result in test [4], in test [7], in test [5] and in test [8] was Active. The inhibition is 78% in test [2] and 74% in test [3]. In test [1], this molecule came in with a concentration for half-maximal inhibition (IC50) of 60 nM. Further, the Activity in test [6] worked out at 41%.
For the molecule `COc1ccc(CCn2c(=O)c3ccccc3c3nc4ccc(NCCN5CCOCC5)cn4c32)cc1`, the inhibition in test [2] and in test [3] was 15% in each case. Besides, the 50% inhibitory concentration (IC50) in test [1] was 1200 nM.
With `COc1ccc(CCn2c(=O)c3ccccc3c3nc4ccc(NCc5ccncc5)cn4c32)cc1`, the figures for the inhibition in test [2] and in test [3] were 53% and 63%, respectively. Also, in test [1], the IC50 came out at 100 nM.
Taken in the same sequence, the figures for `CCN(CC)CCNc1ccc2nc3c4ccccc4c(=O)n(CCc4ccc(OC)cc4)c3n2c1` were 20%, 18% and 2280 nM.
The molecule `COc1ccc(Cn2c(=O)c3ccccc3c3nc4ccccn4c32)cc1OC` gave an IC50 in test [1] of more than 10000 nM.
As to `COc1ccc(CCn2c(=O)c3ccccc3c3nc4ccc(NCc5ccccn5)cn4c32)cc1`, the inhibition turned out to be 22% in test [2] and 27% in test [3]. For the same molecule, the half-maximal inhibitory concentration (IC50) in test [1] was 240 nM.
